Measurements: PMC10870986 (Indian Journal of Endocrinology and Metabolism, 2023)

Key:
[1] = Etiological profile of hyperprolactinemia, Endocrine OPD; assay type: in vivo, human; details: 50 subjects with hyperprolactinemia; use of drugs 56% of etiologies; Domperidone with and without PPI
[2] = ref not given, cited from earlier work
[3] = Hyperprolactinemia in patients referred to a tertiary care hospital; assay type: in vivo, human; details: for drug-induced hyperprolactinemia with prolactin levels greater than 100 ng/ml: number of cases / drug-induced hyperprolactinemia with prolactin levels less than 100 ng/ml: number of cases: 11 drug-induced cases among 58
[4] = Case: diazoxide in Prader-Willi Syndrome; assay type: in vivo, human; details: child with PWS
[5] = Case: cabozantinib for metastatic MTC; assay type: in vivo, human; details: single patient
[6] = assay type: in vivo, human
[7] = Case: ACTH and prolactin co-secreting pituitary adenoma treated with cabergoline; assay type: in vivo, human; details: single patient
[8] = Giant prolactinoma case series, response to cabergoline; assay type: in vivo, human; details: follow-up MRI in 17 patients
Summary of the method: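 Patients with giant prolactinoma all received cabergoline, dose range 0.5-7 mg/week, over a mean follow-up of 11.78 ± 14.89 months. Tumour shrinkage was judged against the baseline maximum tumour dimension on follow-up MRI, which was available for 17 patients.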

Case: hypomagnesemia = assay type: in vivo, human; details: single child, Tab. MgO 200mg TID
[9] = assay type: in vivo, human; remark: listed apart in the source
Summary of the method: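 Observational study of 167 diabetic outpatients seen January–June 2023. All had HbA1c, FPG and PPG uncontrolled on two or three oral hypoglycaemic agents and were unwilling to start insulin. Imeglimin was added as the third or fourth agent, and FPG, PPG, HbA1c and adverse effects were recorded afterwards.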

[10] = Case: nivolumab induced endocrine dysfunction; assay type: in vivo, human; details: single patient, 240 mg fortnightly, after 10 cycles
[11] = Case series: immune check point inhibitor induced endocrine dysfunction; assay type: in vivo, human; details: series of ten patients with IRAE
[12] = Semaglutide in type 2 diabetes, cross sectional study; assay type: in vivo, human; details: Likert 5-point scale
[13] = Case: growth hormone therapy in short stature with Crohn's disease; assay type: in vivo, human; details: single patient
[14] = Case: Chiari Frommel syndrome treated with bromocriptine; assay type: in vivo, human; details: single patient, 2.5mg for one month
[15] = Orlistat vs orlistat + resveratrol in overweight/obese subjects, 12 weeks; assay type: in vivo, human
[16] = assay type: in vivo, human; details: orlistat 120 mg thrice daily, mean [SD]
[17] = fulminant hepatic failure, fatal
[18] = last Ketoconazole dose the night before surgery, isoflurane anaesthesia
[19] = single patient on Ketoconazole 1200 mg/day and spironolactone 200 mg/day

CN[C@H]1CC[C@@H](c2ccc(Cl)c(Cl)c2)c2ccccc21 [Sertraline]
Among the drugs causing hyperprolactinemia: share of cases [1]: 3.57%

COc1cc(CNC(=O)CCCC/C=C/C(C)C)ccc1O [capsaicin]
pain control, capsaicin lotion compared with placebo ([2]; analysis on treatment intention, all pain measures): insignificant improvement in pain control | pain relief, topical capsaicin cream […], multicenter controlled trial ([2]; initial results, vs placebo): more relief of the pain associated with diabetic neuropathy than placebo | tolerability, capsaicin […] cream ([2]; may lead to withdrawal from the study): local skin irritation, which is often mild and transient | pain relief, capsaicin […] cream applied to the painful area ([2]; painful diabetic neuropathy): significant pain relief | pain relief, topical capsaicin […] for four to six weeks [2]: either complete or significant relief

CCN1CCC[C@H]1CNC(=O)c1cc(S(N)(=O)=O)ccc1OC [levosulpiride]
drug-induced hyperprolactinemia with prolactin levels greater than 100 ng/ml: number of cases [3]: 5 cases | drug-induced hyperprolactinemia with prolactin levels less than 100 ng/ml: number of cases [3]: 1 cases | prolactin levels in drug-induced hyperprolactinemia ([3]; statement of the conclusion): > 100 ng/mL

CC1=NS(=O)(=O)c2cc(Cl)ccc2N1 [diazoxide]
tolerability ([4]; 3 mg/kg/d): well tolerated | effect on hyperphagia ([4]; 3 mg/kg/d in two divided doses, after 3 weeks): perceptible reduction in hyperphagia

COc1cc2nccc(Oc3ccc(NC(=O)C4(C(=O)Nc5ccc(F)cc5)CC4)cc3)c2cc1OC [cabozantinib]
response of metastatic MTC [5]: good response | tolerability [5]: stopped due to side effects

CC(=O)N1CCN(c2ccc(OCC3COC(Cn4ccnc4)(c4ccc(Cl)cc4Cl)O3)cc2)CC1 (centres unmarked) [Ketoconazole]
ALT, 5th post operative day [6, 17]: 5053 U/L | AST, 5th post operative day [6, 17]: 7844 L⁻¹ | GGT, 5th post operative day [6, 17]: 207 U/L | INR, 5th post operative day [6, 17]: > 11 | PT, 5th post operative day [6, 17]: > 120 s | aPTT, 5th post operative day [6, 17]: > 180 s | ALT, 4th post operative day [6, 18]: 433 U/L | AST, 4th post operative day [6, 18]: 370 U/L | GGT, 4th post operative day [6, 18]: 233 U/L | ALT before the surgery [6, 19]: 30 IU/ml | AST before the surgery [6, 19]: 27 IU/ml

C=CCN1C[C@H](C(=O)N(CCCN(C)C)C(=O)NCC)C[C@@H]2c3cccc4[nH]cc(c34)C[C@H]21 [cabergoline]
outcome at increased dose ([7]; cabergoline 2mg/week): developed adrenal insufficiency | Follow up prolactin ([7]; on cabergoline 0.5mg/week, before dose increase): 15737 miu/l | Stimulated cortisol ([7]; post 3 days of cabergoline 0.5mg/week): 535 nmol/L | 8am cortisol ([7]; post 3 days of cabergoline 0.5mg/week, before 525nmol/l): 132 nmol/L | Prolactin ([7]; post 3 days of cabergoline 0.5mg/week, before 20982miu/l): 9215 miu/l | Tumor shrinkage <50%, share of patients ([8]; 2 patients): 11.76% | disappearance of radiologically detectable tumor, share of patients ([8]; 2 patients): 11.76% | Tumor shrinkage of >50% from the baseline, share of patients ([8]; 13 patients): 76.47%

[O]=[Mg] [MgO]
calcium on treatment (Case: hypomagnesemia): 9.2 mg/dL | Serum Magnesium on treatment (Case: hypomagnesemia; at presentation 0.4mg/dl): 1.2 mg/dL

C[C@H]1N=C(N(C)C)N=C(N)N1 [imeglimin]
most common adverse effect ([9]; n=167): gastrointestinal issues | HbA1c after imeglimin was added ([9]; n=167, add-on to two or three OHAs, baseline 9.1±1.8, p=0.004): 7.2±1.2 | FPG after imeglimin was added ([9]; n=167, add-on to two or three OHAs, baseline 176.61±45.75, p=0.013): 108.05±24.79 | PPG after imeglimin was added ([9]; n=167, add-on to two or three OHAs, baseline 247.86±68.17, p=0.020): 156.49±38.53

Cc1nc2n(c(=O)c1CCN1CCC(c3noc4cc(F)ccc34)CC1)CCCC2 [Risperidone]
drug-induced hyperprolactinemia with prolactin levels greater than 100 ng/ml: number of cases [3]: 1 cases | drug-induced hyperprolactinemia with prolactin levels less than 100 ng/ml: number of cases [3]: 1 cases | Among the drugs causing hyperprolactinemia: share of cases [1]: 7.14%

nivolumab
immune-related adverse events diagnosed [10]: checkpoint inhibitor induced diabetes mellitus (CPI-DM) and central adrenal insufficiency | patients with isolated thyroid dysfunction on the drug [11]: five

CC[C@H](C)[C@H](NC(=O)[C@H](Cc1ccccc1)NC(=O)[C@H](CCC(=O)O)NC(=O)[C@H](CCCCNC(=O)COCCOCCNC(=O)COCCOCCNC(=O)CC[C@H](NC(=O)CCCCCCCCCCCCCCCCC(=O)O)C(=O)O)NC(=O)[C@H](C)NC(=O)[C@H](C)NC(=O)[C@H](CCC(N)=O)NC(=O)CNC(=O)[C@H](CCC(=O)O)NC(=O)[C@H](CC(C)C)NC(=O)[C@H](Cc1ccc(O)cc1)NC(=O)[C@H](CO)NC(=O)[C@H](CO)NC(=O)[C@@H](NC(=O)[C@H](CC(=O)O)NC(=O)[C@H](CO)NC(=O)[C@@H](NC(=O)[C@H](Cc1ccccc1)NC(=O)[C@@H](NC(=O)CNC(=O)[C@H](CCC(=O)O)NC(=O)C(C)(C)NC(=O)[C@@H](N)Cc1cnc[nH]1)[C@@H](C)O)[C@@H](C)O)C(C)C)C(=O)N[C@@H](C)C(=O)N[C@@H](Cc1c[nH]c2ccccc12)C(=O)N[C@@H](CC(C)C)C(=O)N[C@H](C(=O)N[C@@H](CCCNC(=N)N)C(=O)NCC(=O)N[C@@H](CCCNC(=N)N)C(=O)NCC(=O)O)C(C)C [semaglutide]
patients rating strongly agree or agree for adverse event: diarrhoea [12]: 91.3% | patients rating strongly agree or agree for adverse event: loss of appetite [12]: 87.4% | patients rating strongly agree or agree for adverse event: nausea [12]: 93.5%

rHGH: recombinant growth hormone injection
catchup growth ([13]; 0.18mg/kg/week, 6 months): 7 cm | growth thereafter at higher doses ([13]; 0.3mg/kg/week, undiagnosed Crohn's disease): height remained static

CC(C)C[C@H]1C(=O)N2CCC[C@H]2[C@]2(O)O[C@](NC(=O)[C@@H]3C=C4c5cccc6[nH]c(Br)c(c56)C[C@H]4N(C)C3)(C(C)C)C(=O)N12 [bromocriptine]
effect on galactorrhea [14]: Milk secretion was slowed down

Cc1cc2c(s1)Nc1ccccc1N=C2N1CCN(C)CC1 [Olanzapine]
Among the drugs causing hyperprolactinemia: share of cases [1]: 3.57%

CCCCCCCCCCC[C@@H](C[C@@H]1OC(=O)[C@H]1CCCCCC)OC(=O)[C@H](CC(C)C)NC=O [orlistat]
diarrhoea, number of patients [15]: 7 patients | weight loss, patients with diabetes with a BMI >=30 ([15]; sub-group, p=0.045): -1.04 kg | weight loss, patients with diabetes with steatosis ([15]; sub-group, p=0.048): -0.44 kg | weight loss compared to baseline ([15]; thrice daily, 247 completers, mean body weight ~80 kg): -2.92 kg | mean weight loss after 2 months, group 2 ([16]; patients with diabetes): 6.3 [4.9] % | mean weight loss after 4 months, group 2 ([16]; patients with diabetes): 8.7 [4.7] % | mean weight loss after 6 months, group 2 ([16]; patients with diabetes): 12.9 [2.4] % | mean weight loss after 2 months, group 1 ([16]; patients without diabetes): 7.1 [6.1] % | mean weight loss after 4 months, group 1 ([16]; patients without diabetes): 14.6 [12.9] % | mean weight loss after 6 months, group 1 ([16]; patients without diabetes): 16.1 [6.7] % | mean weight loss after 2 months, group 3 ([16]; prediabetic patients): 6 [2.6] % | mean weight loss after 4 months, group 3 ([16]; prediabetic patients): 15.5 [15.4] % | mean weight loss after 6 months, group 3 ([16]; prediabetic patients): 15.8 [6.2] %

O=c1[nH]c2ccccc2n1CCCN1CCC(n2c(=O)[nH]c3cc(Cl)ccc32)CC1 [Domperidone]
drug-induced hyperprolactinemia with prolactin levels less than 100 ng/ml: number of cases [3]: 3 cases | Among the drugs causing hyperprolactinemia: share of cases [1]: 53.57%
